In brackets after ≈: the same amount, converted by molar mass. Activity calls are given as the source filed them. No cut-off for these calls is given here.
What was measured:
Enterococcus faecalis [1] = experiment: Antibacterial activity against Enterococcus faecalis after 24 hrs by broth microdilution method; assay type: functional
Procedure, shortened: (§1)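 2-fold serial dilutions of test agent in LB broth, DMSO under 5% final. Inoculum about 5 × 10^5 CFU/mL, confirmed by LB agar plating. Incubated 24 h at 35 °C in ambient air. MIC is the lowest concentration with no visible growth. Three repeats; oxacillin, vancomycin and chloramphenicol as positive controls.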

Enterococcus faecalis [2] = experiment: Antibacterial activity against Enterococcus faecalis after 48 hrs by broth microdilution method; assay type: functional
Enterococcus faecium [3] = experiment: Antibacterial activity against vancomycin-resistant Enterococcus faecium F935 expressing VanA after 24 hrs by broth microdilution method; assay type: functional; conditions: F935, 24 h; procedure, shortened: as §1
Enterococcus faecium [4] = experiment: Antibacterial activity against vancomycin-resistant Enterococcus faecium F935 expressing VanA after 48 hrs by broth microdilution method; assay type: functional; conditions: F935, 48 h
Enterococcus faecalis [5] = experiment: Antibacterial activity against vancomycin-resistant Enterococcus faecalis CKU-17 expressing VanB after 24 hrs by broth microdilution method; assay type: functional; conditions: CKU-17, 24 h; procedure, shortened: as §1
Enterococcus faecalis [6] = experiment: Antibacterial activity against vancomycin-resistant Enterococcus faecalis CKU-17 expressing VanB after 48 hrs by broth microdilution method; assay type: functional; conditions: CKU-17, 48 h
Escherichia coli = experiment: Antibacterial activity against Escherichia coli up to 100 ug/mL after 24 hrs by broth microdilution method; assay type: functional, organism-based
Procedure, shortened: (§2)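 Broth microdilution with 2-fold serial dilutions in LB broth, compounds from DMSO stocks (DMSO below 5% final), inoculum about 5 × 10^5 CFU/mL. Incubated 24 h at 35 °C in ambient air. MIC is the lowest concentration with no visible growth. Experiments repeated three times.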

Pseudomonas aeruginosa = experiment: Antibacterial activity against Pseudomonas aeruginosa up to 100 ug/mL after 24 hrs by broth microdilution method; assay type: functional, organism-based; procedure, shortened: as §2
Staphylococcus aureus [7] = experiment: Ratio of MBC to MIC for Staphylococcus aureus; assay type: functional
Enterococcus faecalis [8] = experiment: Ratio of MBC to MIC for Enterococcus faecalis; assay type: functional
Enterococcus faecium [9] = experiment: Ratio of MBC to MIC for vancomycin-resistant Enterococcus faecium F935 expressing VanA; assay type: functional
HepG2 = experiment: Cytotoxicity against human HepG2 cells after 48 hrs by MTT assay; assay type: functional; conditions: HepG2, 48 h, read-out: CD50 (the source's name)
Procedure, shortened: (§3)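 Cells seeded at 5 × 10^3 per well, grown 24 h, then given 2-fold dilutions of sample for 48 h. Medium replaced with serum-free medium, MTT added (5 mg/mL stock) for 2 h at 37 °C, formazan dissolved in DMSO, OD read at 550 nm. CD50 is the concentration giving 50% reduction in net cell increase. Quadruplicate, repeated at least twice.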

HeLa = experiment: Cytotoxicity against human HeLa cells after 48 hrs by MTT assay; assay type: functional; conditions: read-out: CD50 (the source's name); procedure, shortened: as §3
OVCAR-3 = experiment: Cytotoxicity against human OVCAR-3 cells after 48 hrs by MTT assay; assay type: functional; conditions: OVCAR-3, 48 h, read-out: CD50 (the source's name); procedure, shortened: as §3
Staphylococcus aureus [10] = experiment: Antibacterial activity against Staphylococcus aureus after 24 hrs by broth microdilution method; assay type: functional
Procedure, shortened: as §1, with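 “in […]” for “in LB”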

Staphylococcus aureus [11] = experiment: Antibacterial activity against Staphylococcus aureus after 48 hrs by broth microdilution method; assay type: functional
Staphylococcus aureus [12] = experiment: Antibacterial activity against methicillin-resistant Staphylococcus aureus 8-8S after 24 hrs by broth microdilution method; assay type: functional
Procedure, shortened: as §1, with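 “in […]” for “in LB”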

Staphylococcus aureus [13] = experiment: Antibacterial activity against methicillin-resistant Staphylococcus aureus 8-8S after 48 hrs by broth microdilution method; assay type: functional
Enterococcus faecalis [14] = experiment: Antibacterial activity against vancomycin-resistant Enterococcus faecalis CKU-17 expressing VanB assessed as reduction of bacterial count at >=2 times MIC within 4 hrs by time kill assay; assay type: functional, organism-based
Procedure, shortened: (§4)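 Time-kill in LB broth with multiples of the broth microdilution MIC (1/2 to 8× MIC). Starting inoculum about 5 × 10^5 CFU/mL, incubated at 35 °C. Samples taken at 0, 2, 4, 6 and 24 h, dilution-plated on LB agar, and counted after 24 h. Detection limit 100 CFU/mL.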

Enterococcus faecium [15] = experiment: Antibacterial activity against vancomycin-resistant Enterococcus faecium F935 expressing VanA assessed as reduction of bacterial count at >=2 times MIC concentration within 4 hrs by time kill assay; assay type: functional, organism-based; procedure, shortened: as §4
Enterococcus faecalis [16] = experiment: Antibacterial activity against vancomycin-resistant Enterococcus faecalis CKU-17 expressing VanB assessed as reduction of bacterial count at MIC up to 6 hrs by time kill assay; assay type: functional, organism-based; procedure, shortened: as §4
Enterococcus faecium [17] = experiment: Antibacterial activity against vancomycin-resistant Enterococcus faecium F935 expressing VanA assessed as reduction of bacterial count at MIC up to 6 hrs by time kill assay; assay type: functional, organism-based; procedure, shortened: as §4
Staphylococcus aureus [18] = experiment: Ratio of MBC to MIC for methicillin-resistant Staphylococcus aureus 8-8S; assay type: functional
Enterococcus faecalis [19] = experiment: Ratio of MBC to MIC for vancomycin-resistant Enterococcus faecalis CKU-17 expressing VanB; assay type: functional

CC(C)=CC[C@H](O)C1=CC(=O)c2c(O)ccc(O)c2C1=O [ALKANNIN]
MIC (Enterococcus faecalis [1]): 50 µg/mL (≈ 173 µM)
MBC (Enterococcus faecalis [2]): 50 µg/mL (≈ 173 µM)
MIC (Enterococcus faecium [3]): 50 µg/mL (≈ 173 µM)
MBC (Enterococcus faecium [4]): 50 µg/mL (≈ 173 µM)
MIC (Enterococcus faecalis [5]): 25 µg/mL (≈ 86.7 µM)
MBC (Enterococcus faecalis [6]): 50 µg/mL (≈ 173 µM)
Activity (Escherichia coli): inactive
Activity (Pseudomonas aeruginosa): inactive
Ratio (Staphylococcus aureus [7]): <=2
Ratio (Enterococcus faecalis [8]): <=2
Ratio (Enterococcus faecium [9]): <=2
CC50 (HepG2): 1 µg/mL (≈ 3.47 µM)
CC50 (HeLa): 0.8 µg/mL (≈ 2.77 µM)
CC50 (OVCAR-3): 0.8 µg/mL (≈ 2.77 µM)
MIC (Staphylococcus aureus [10]): 6.25 µg/mL (≈ 21.7 µM)
MBC (Staphylococcus aureus [11]): 12.5 µg/mL (≈ 43.4 µM)
MIC (Staphylococcus aureus [12]): 6.25 µg/mL (≈ 21.7 µM)
MBC (Staphylococcus aureus [13]): 12.5 µg/mL (≈ 43.4 µM)

CC(C)=CC[C@H](OC(=O)CC(C)C)C1=CC(=O)c2c(O)ccc(O)c2C1=O [ISOVALERYL ALKANNIN]
MIC (Enterococcus faecalis [1]): 3.13 µg/mL (≈ 8.4 µM)
MBC (Enterococcus faecalis [2]): 3.13 µg/mL (≈ 8.4 µM)
MIC (Enterococcus faecium [3]): 3.13 µg/mL (≈ 8.4 µM)
MBC (Enterococcus faecium [4]): 3.13 µg/mL (≈ 8.4 µM)
MIC (Enterococcus faecalis [5]): 3.13 µg/mL (≈ 8.4 µM)
MBC (Enterococcus faecalis [6]): 3.13 µg/mL (≈ 8.4 µM)
Activity (Escherichia coli): inactive
Activity (Pseudomonas aeruginosa): inactive
Ratio (Staphylococcus aureus [7]): <=2
Ratio (Enterococcus faecalis [8]): <=2
Ratio (Enterococcus faecium [9]): <=2
Activity (Enterococcus faecalis [14]): Active
Activity (Enterococcus faecium [15]): Active
Activity (Enterococcus faecalis [16]): Active
Activity (Enterococcus faecium [17]): Active
CC50 (HepG2): 2.2 µg/mL (≈ 5.91 µM)
CC50 (HeLa): 1.7 µg/mL (≈ 4.56 µM)
CC50 (OVCAR-3): 0.9 µg/mL (≈ 2.42 µM)
MIC (Staphylococcus aureus [10]): 1.56 µg/mL (≈ 4.19 µM)
MBC (Staphylococcus aureus [11]): 1.56 µg/mL (≈ 4.19 µM)
MIC (Staphylococcus aureus [12]): 3.13 µg/mL (≈ 8.4 µM)
MBC (Staphylococcus aureus [13]): 3.13 µg/mL (≈ 8.4 µM)

CC1=CC(=O)c2c(O)cccc2C1=O [PLUMBAGIN]
MIC (Enterococcus faecalis [1]): 25 µg/mL (≈ 133 µM)
MBC (Enterococcus faecalis [2]): 100 µg/mL (≈ 531 µM)
MIC (Enterococcus faecium [3]): 12.5 µg/mL (≈ 66.4 µM)
MBC (Enterococcus faecium [4]): 50 µg/mL (≈ 266 µM)
MIC (Enterococcus faecalis [5]): 12.5 µg/mL (≈ 66.4 µM)
MBC (Enterococcus faecalis [6]): 50 µg/mL (≈ 266 µM)
Ratio (Staphylococcus aureus [7]): >=4
Ratio (Staphylococcus aureus [18]): >=4
Ratio (Enterococcus faecalis [8]): >=4
Ratio (Enterococcus faecium [9]): >=4
Ratio (Enterococcus faecalis [19]): >=4
MIC (Staphylococcus aureus [10]): 3.13 µg/mL (≈ 16.6 µM)
MBC (Staphylococcus aureus [11]): 25 µg/mL (≈ 133 µM)
MIC (Staphylococcus aureus [12]): 3.13 µg/mL (≈ 16.6 µM)
MBC (Staphylococcus aureus [13]): 25 µg/mL (≈ 133 µM)

CC[C@@H](C)C(=O)O[C@@H](CC=C(C)C)C1=CC(=O)c2c(O)ccc(O)c2C1=O
MIC (Enterococcus faecalis [1]): 3.13 µg/mL (≈ 8.4 µM)
MBC (Enterococcus faecalis [2]): 6.25 µg/mL (≈ 16.8 µM)
MIC (Enterococcus faecium [3]): 3.13 µg/mL (≈ 8.4 µM)
MBC (Enterococcus faecium [4]): 6.25 µg/mL (≈ 16.8 µM)
MIC (Enterococcus faecalis [5]): 3.13 µg/mL (≈ 8.4 µM)
MBC (Enterococcus faecalis [6]): 6.25 µg/mL (≈ 16.8 µM)
Activity (Escherichia coli): inactive
Activity (Pseudomonas aeruginosa): inactive
Ratio (Staphylococcus aureus [7]): <=2
Ratio (Enterococcus faecalis [8]): <=2
Ratio (Enterococcus faecium [9]): <=2
CC50 (HepG2): 5 µg/mL (≈ 13.4 µM)
CC50 (HeLa): 3.9 µg/mL (≈ 10.5 µM)
CC50 (OVCAR-3): 1.7 µg/mL (≈ 4.56 µM)
MIC (Staphylococcus aureus [10]): 1.56 µg/mL (≈ 4.19 µM)
MBC (Staphylococcus aureus [11]): 1.56 µg/mL (≈ 4.19 µM)
MIC (Staphylococcus aureus [12]): 3.13 µg/mL (≈ 8.4 µM)
MBC (Staphylococcus aureus [13]): 3.13 µg/mL (≈ 8.4 µM)

CC[C@H](C)C(=O)O[C@@H](CC=C(C)C)C1=CC(=O)c2c(O)ccc(O)c2C1=O
MIC (Enterococcus faecalis [1]): 1.56 µg/mL (≈ 4.19 µM)
MBC (Enterococcus faecalis [2]): 3.13 µg/mL (≈ 8.4 µM)
MIC (Enterococcus faecium [3]): 1.56 µg/mL (≈ 4.19 µM)
MBC (Enterococcus faecium [4]): 3.13 µg/mL (≈ 8.4 µM)
MIC (Enterococcus faecalis [5]): 1.56 µg/mL (≈ 4.19 µM)
MBC (Enterococcus faecalis [6]): 3.13 µg/mL (≈ 8.4 µM)
Activity (Escherichia coli): inactive
Activity (Pseudomonas aeruginosa): inactive
Ratio (Staphylococcus aureus [7]): <=2
Ratio (Enterococcus faecalis [8]): <=2
Ratio (Enterococcus faecium [9]): <=2
CC50 (HepG2): 0.6 µg/mL (≈ 1.61 µM)
CC50 (HeLa): 0.8 µg/mL (≈ 2.15 µM)
CC50 (OVCAR-3): 0.6 µg/mL (≈ 1.61 µM)
MIC (Staphylococcus aureus [10]): 0.78 µg/mL (≈ 2.09 µM)
MBC (Staphylococcus aureus [11]): 0.78 µg/mL (≈ 2.09 µM)
MIC (Staphylococcus aureus [12]): 1.56 µg/mL (≈ 4.19 µM)
MBC (Staphylococcus aureus [13]): 1.56 µg/mL (≈ 4.19 µM)

CC(=O)O[C@H](CC=C(C)C)C1=CC(=O)c2c(O)ccc(O)c2C1=O [ACETYLSHIKONIN]
MIC (Enterococcus faecalis [1]): 3.13 µg/mL (≈ 9.48 µM)
MBC (Enterococcus faecalis [2]): 3.13 µg/mL (≈ 9.48 µM)
MIC (Enterococcus faecium [3]): 6.25 µg/mL (≈ 18.9 µM)
MBC (Enterococcus faecium [4]): 6.25 µg/mL (≈ 18.9 µM)
MIC (Enterococcus faecalis [5]): 6.25 µg/mL (≈ 18.9 µM)
MBC (Enterococcus faecalis [6]): 6.25 µg/mL (≈ 18.9 µM)
Activity (Escherichia coli): inactive
Activity (Pseudomonas aeruginosa): inactive
Ratio (Staphylococcus aureus [7]): <=2
Ratio (Enterococcus faecalis [8]): <=2
Ratio (Enterococcus faecium [9]): <=2
MIC (Staphylococcus aureus [10]): 1.56 µg/mL (≈ 4.72 µM)
MBC (Staphylococcus aureus [11]): 1.56 µg/mL (≈ 4.72 µM)
MIC (Staphylococcus aureus [12]): 1.56 µg/mL (≈ 4.72 µM)
MBC (Staphylococcus aureus [13]): 1.56 µg/mL (≈ 4.72 µM)

CC(C)=CC[C@@H](O)C1=CC(=O)c2c(O)ccc(O)c2C1=O [SHIKONIN]
MIC (Enterococcus faecalis [1]): 50 µg/mL (≈ 173 µM)
MBC (Enterococcus faecalis [2]): 50 µg/mL (≈ 173 µM)
MIC (Enterococcus faecium [3]): 50 µg/mL (≈ 173 µM)
MBC (Enterococcus faecium [4]): 50 µg/mL (≈ 173 µM)
MIC (Enterococcus faecalis [5]): 25 µg/mL (≈ 86.7 µM)
MBC (Enterococcus faecalis [6]): 50 µg/mL (≈ 173 µM)
Activity (Escherichia coli): inactive
Activity (Pseudomonas aeruginosa): inactive
Ratio (Staphylococcus aureus [7]): <=2
Ratio (Enterococcus faecalis [8]): <=2
Ratio (Enterococcus faecium [9]): <=2
MIC (Staphylococcus aureus [10]): 6.25 µg/mL (≈ 21.7 µM)
MBC (Staphylococcus aureus [11]): 12.5 µg/mL (≈ 43.4 µM)
MIC (Staphylococcus aureus [12]): 6.25 µg/mL (≈ 21.7 µM)
MBC (Staphylococcus aureus [13]): 12.5 µg/mL (≈ 43.4 µM)

Source: ChEMBL document CHEMBL1150162, “Antimicrobial activities of naphthazarins from Arnebia euchroma” (2002)
